Calls of active or inactive are those of the source. The calls are words filed in the database; no cut-off is given here.
Legend:
[1] = tested on: Shoot; assay: Drug metabolism in Echinochloa crus-galli (barnyard grass) shoot assessed as transformation to pratensein at 400 uM after 14 days measured per gm of dry weight by LC-MS analysis; type: ADME; settings: 336 h
Summary of the method: (§1)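 Pregerminated seeds, 14 per container, transplanted onto 0.5% agar medium containing biochanin A. Grown at 24 ± 1 °C under a 16 h light/8 h dark photoperiod and harvested 14 days after transplanting. Roots and shoots collected separately, blotted, washed twice, then freeze-dried. Tissue extracted by ASE at 40 °C and analysed by LC-ESI-MS against commercial standards. Two replicates per treatment.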

[2] = tested on: Shoot; assay: Drug metabolism in Echinochloa crus-galli (barnyard grass) shoot assessed as transformation to sissotrin at 20 uM after 14 days measured per gm of dry weight by LC-MS analysis; type: ADME; settings: 336 h; summary of the method: as §1
[3] = tested on: Amaranthus caudatus; assay: Phytotoxicity against Amaranthus caudatus assessed as root growth inhibition at 100 to 400 uM after 2 weeks by agar medium bioassay; type: functional, organism-based
Summary of the method: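 Agar bioassay with eight biochanin A doses (0–400 µM). Seeds were pregerminated 48 h at room temperature, then 10 seedlings were placed per Petri dish and grown 2 weeks at 24 ± 1 °C under a 16 h light/8 h dark cycle. […]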

[4] = tested on: Silene noctiflora; assay: Phytotoxicity against Silene noctiflora assessed as root growth inhibition after 2 weeks by agar medium bioassay; type: functional, organism-based; settings: 336 h
Summary of the method: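 Agar bioassay with eight biochanin A doses (0–400 µM). Seeds were pregerminated 48 h at room temperature, then 10 seedlings (1–2 mm radicle) were placed per Petri dish. Plants grew 2 weeks at 24 ± 1 °C under a 16 h light/8 h dark cycle. Root length was measured, and EC values were taken from a four-parameter log-logistic nonlinear regression fit.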

[5] = tested on: Root; assay: Drug metabolism in Echinochloa crus-galli (barnyard grass) root assessed as transformation to pratensein at 400 uM after 14 days measured per gm of dry weight by LC-MS analysis; type: ADME; settings: 336 h; summary of the method: as §1

Compound: COc1ccc(-c2coc3cc(O)cc(O)c3c2=O)cc1 [BIOCHANIN]
- Drug metabolism [1]: 0.24 µmol
- Drug metabolism [2]: 0 µmol
- Activity [3]: inactive
- EC25 [4]: 5.2 µM
- EC50 [4]: 35.8 µM
- Drug metabolism [5]: 0.35 µmol
